The values that follow come from ChEMBL document CHEMBL5360580 (Eur J Med Chem, 2023).

Data set [1] deals with SARS-CoV-2. Nature of the data set: Antiviral activity against SARS-CoV-2 infected in African green monkey Vero E6 cells assessed as inhibition of viral replication at 1 uM incubated for 24 hrs by IFA assay relative to control. The note with it: Severe acute respiratory syndrome coronavirus 2, Vero C1008. Type of data set: functional.
Data set [2] is described as follows: Observed MRT (0 to infinity) in ICR mouse at 30 mg/kg, po measured upto 24 hrs by LC-MS/MS analysis. It is filed as ADME, organism-based. The note with it: in vivo. The essentials:
(§1)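 Male-unspecified ICR (CD-1) mice, N = 3 per group, were fasted 12 h. Compound in DMSO/0.5% HMPC (5/95, v/v) was given orally at 30 mg/kg or intravenously at 2.5 mg/kg. Femoral-vein blood was drawn at 0.25, 0.5, 1, 2, 4, 8 and 24 h, and serum analyte levels were measured by LC-MS/MS.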

The subject of data set [3] is Vero C1008. Nature of the data set: Downregulation of SKP2 level in African green monkey Vero E6 cells at 0.3 to 10 uM measured after 16 hrs by Western blotting analysis. Type of data set: functional, cell-based. The note with it: Chlorocebus sabaeus, dose 0.3-10 µM. The essentials: (§2)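 Vero-E6 cells in DMEM with 10% FBS were cultured overnight at 37 °C, 5% CO2, then treated with a concentration series for 16 h. Lysates were made in RIPA on ice and equalised for protein by BCA. Blots were probed for SKP2 or Beclin-1 plus β-actin and detected by ECL. The band-intensity ratio to β-actin was normalised to DMSO control.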
For orientation: A western blot detects proteins with antibodies after separation by electrophoresis.

Data set [4] has as its system Vero C1008. Nature of the data set: Downregulation of BECN1 level in African green monkey Vero E6 cells at 1 to 3 uM measured after 16 hrs by Western blotting analysis. Type of data set: functional, cell-based. The note with it: Chlorocebus sabaeus, dose 1-3 µM. The method in brief: as §2
Data set [5] relates to Vero C1008. Nature of the data set: Cytotoxicity against African green monkey Vero E6 cells assessed as reduction in cell viability measured after 48 hrs by CCK-8 assay. Type of data set: toxicity, cell-based. To be noted: chlorocebus sabaeus, vero c1008, 48 h.
The subject of data set [6] is Vero C1008. In words: Downregulation of BECN1 level in African green monkey Vero E6 cells at 10 uM measured after 16 hrs by Western blotting analysis. To be noted: Chlorocebus sabaeus. Type of data set: functional, cell-based. The essentials: as §2
A short description of data set [7]: Cmax in ICR mouse at 30 mg/kg, po measured upto 24 hrs by LC-MS/MS analysis. Further details: dose 30 mg/kg, time < 24 hrs, route po. The note with it: in vivo. It is filed as ADME, organism-based. The essentials: as §1
In data set [8] the test system is SARS-CoV-2. Nature of the data set: Antiviral activity against SARS-CoV-2 infected in African green monkey Vero E6 cells assessed as inhibition of viral replication at 2.5 uM incubated for 24 hrs by IFA assay relative to control. Type of data set: functional. To be noted: Severe acute respiratory syndrome coronavirus 2, Vero C1008.
Data set [9] can be described thus: AUClast in ICR mouse at 30 mg/kg, po measured upto 24 hrs by LC-MS/MS analysis. Further details: dose 30 mg/kg, time < 24 hrs, route po. The note with it: in vivo. It is filed as ADME, organism-based. The method in brief: as §1
Data set [10] can be described thus: Half life in ICR mouse at 30 mg/kg, po measured upto 24 hrs by LC-MS/MS analysis. Type of data set: ADME, organism-based. To be noted: in vivo. The method in brief: as §1
Data set [11] is described as follows: Observed AUC (0 to infinity) in ICR mouse at 30 mg/kg, po measured upto 24 hrs by LC-MS/MS analysis. It is filed as ADME, organism-based. Further details: dose 30 mg/kg, time < 24 hrs, route po. To be noted: in vivo. The method in brief: as §1
The nature of data set [12]: Aqueous solubility of compound at 0.5 mg/mL in presence of acetonitrile by HPLC analysis. It is filed as physicochemical. The note with it: buffer. The essentials:
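Compound was suspended in water, vortexed vigorously and filtered through a 0.22 μm membrane. The filtrate was diluted 2-fold with 80% acetonitrile and analysed by reversed-phase amide HPLC. Concentration was read against a standard curve prepared from a 0.5 mg/mL solution in 80% acetonitrile. Single determination.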

Data set [13] can be described thus: Prodrug conversion in ICR mouse plasma assessed as half life of compound 5-chloro-4-fluoro-2-hydroxy-N-(4-(trifluoromethoxy)phenyl)benzamide at 30 mg/kg, po and 2.5 mg/kg, iv measured upto 24 hrs by LC-MS/MS analysis. Type of data set: ADME, organism-based. The note with it: in vivo. The essentials: (§3)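 Prodrugs were given to fasted ICR (CD-1) mice (N = 3) in DMSO/0.5% HMPC (5/95), at 30 mg/kg po or 2.5 mg/kg iv. Serum from femoral-vein blood taken 0.25–24 h was analysed by LC-MS/MS for the released parent compound, with mole correction applied to the parameters.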

Data set [14] can be described thus: Prodrug conversion in ICR mouse plasma assessed as oral bioavailability of compound 5-chloro-4-fluoro-2-hydroxy-N-(4-(trifluoromethoxy)phenyl)benzamide at 30 mg/kg measured upto 24 hrs by LC-MS/MS analysis. Type of data set: ADME, organism-based. The note with it: in vivo. The method in brief: as §3
Data set [15] in a line: Prodrug conversion in ICR mouse plasma assessed as Observed MRT (0 to infinity) of compound 5-chloro-4-fluoro-2-hydroxy-N-(4-(trifluoromethoxy)phenyl)benzamide at 30 mg/kg, po and 2.5 mg/kg, iv measured upto 24 hrs by LC-MS/MS analysis. It is filed as ADME, organism-based. To be noted: in vivo. The method in brief:
as §3

Data set [16] can be described thus: Prodrug conversion in ICR mouse plasma assessed as AUClast of compound 5-chloro-4-fluoro-2-hydroxy-N-(4-(trifluoromethoxy)phenyl)benzamide at 30 mg/kg, po and 2.5 mg/kg, iv measured upto 24 hrs by LC-MS/MS analysis. It is filed as ADME, organism-based. Further details: dose 30 mg/kg, time < 24 hrs, route po. The note with it: in vivo. The essentials:
as §3

A short description of data set [17]: Prodrug conversion in ICR mouse plasma assessed as Observed AUC (0 to infinity) of compound 5-chloro-4-fluoro-2-hydroxy-N-(4-(trifluoromethoxy)phenyl)benzamide at 30 mg/kg, po and 2.5 mg/kg, iv measured upto 24 hrs by LC-MS/MS analysis. Type of data set: ADME, organism-based. Further details: time < 24 hrs, dose 30 mg/kg, route po. To be noted: in vivo. The essentials:
as §3

Data set [18] is described as follows: Prodrug conversion in ICR mouse plasma assessed as Cmax of compound 5-chloro-4-fluoro-2-hydroxy-N-(4-(trifluoromethoxy)phenyl)benzamide at 30 mg/kg, po and 2.5 mg/kg, iv measured upto 24 hrs by LC-MS/MS analysis. It is filed as ADME, organism-based. Further details: time < 24 hrs, dose 30 mg/kg, route po. The note with it: in vivo. The essentials:
as §3

In data set [19] the test system is SARS-CoV-2. Nature of the data set: Antiviral activity against SARS-CoV-2 infected in African green monkey Vero E6 cells assessed as inhibition of viral replication incubated for 24 hrs by IFA assay. It is filed as functional, organism-based. The note with it: Severe acute respiratory syndrome coronavirus 2, Vero C1008, 24 h.
A short description of data set [20]: Selectivity index, ratio of CC50 for cytotoxicity against African green monkey Vero E6 to EC50 for antiviral activity against SARS-CoV-2 infected in African green monkey Vero E6 cells. It is filed as toxicity, cell-based, Vero C1008. The note with it: read-out: Ratio CC50/EC50.
Data set [21] has as its system SARS-CoV-2. In words: Antiviral activity against SARS-CoV-2 infected in African green monkey Vero E6 cells assessed as inhibition of viral replication at 5 uM incubated for 24 hrs by IFA assay relative to control. It is filed as functional. To be noted: Severe acute respiratory syndrome coronavirus 2, Vero C1008.

Calls of active or inactive are those of the source. No cut-off for these calls is given here. A value given as a limit tells only on which side of the number the result lay.

As for `N#Cc1ccc(Cl)cc1C(=O)Nc1ccc(C(F)(F)F)cc1`, the inhibition at 1 µM in [1] is under 10%.
Still for that read-out and setting: in the case of `Nc1ccc(NC(=O)c2cc(Cl)ccc2O)c(Cl)c1` it was under 10%; in that of `CS(=O)(=O)Nc1ccc(NC(=O)c2cc(Cl)ccc2O)c(Cl)c1`, under 10%.
On the same count and under the same terms, next, `O=C(Nc1ccc(C(F)(F)F)cc1)c1cc(Cl)cc([N+](=O)[O-])c1O`: 50%; `O=S(=O)(Nc1ccc(C(F)(F)F)cc1)c1cc(Cl)ccc1O`: under 10%.
`O=C(Nc1ccc([N+](=O)[O-])cc1Cl)c1cc(Cl)ccc1O` [NICLOSAMIDE] displayed an MRT in [2] of 2.81 h. The outcome in data set [3], in [4] and in [6] was Active. For the same molecule, in data set [5], the CC50 was determined as 1.96 µM. In data set [7], the Cmax is 428 ng/mL. In addition, the inhibition at 2.5 µM in data set [8] amounted to 39%. Besides, the AUClast in data set [9] worked out at 478 ng·h/mL. This molecule registered a t1/2 in [10] of 1.99 h. The molecule further showed an AUC in data set [11] of 522 ng·h/mL. Also, the solubility in data set [12] was found to be 0.16 µg/mL.
Turning to `O=C(Nc1ccc(C(F)(F)F)cc1)c1cc(Cl)cc(Cl)c1O`, the inhibition at 1 µM in data set [1] is under 10%.
Take `CC(=O)Oc1cc(F)c(Cl)cc1C(=O)Nc1ccc(OC(F)(F)F)cc1`: in data set [13], the t1/2 worked out at 3.57 h. In addition, the F in [14] is 37.61%. In addition, the MRT in data set [15] was found to be 6.03 h. Besides, in [16], the AUClast was determined as 16458 ng·h/mL. In addition, in [17], the exposure (AUC) came to 16726 ng·h/mL. In data set [12], the solubility came to 0.71 µg/mL. Further, the Cmax in [18] is 4771 ng/mL.
Consider `O=C(Nc1ccc(C(F)(F)F)cc1)c1cc(F)ccc1O`, for which the inhibition at 1 µM in data set [1] came to 92%. Moreover, the EC50 in data set [19] was found to be 1.64 µM. The CC50 in [5] is 1.61 µM. In data set [20], the selectivity ratio turned out to be 0.98.
For `O=C(Nc1ccc(C(F)(F)F)cc1)c1cc(Cl)cnc1O`, the inhibition at 1 µM in [1] was found to be 50%.
On to `O=C(NC(=O)c1cc(Cl)ccc1O)c1ccc(C(F)(F)F)cc1`, for which, in data set [1], the inhibition at 1 µM is under 10%.
With `O=C(Nc1ccc(C(F)(F)F)cc1)c1cc(Cl)ccc1O`, the inhibition at 1 µM in data set [1] came to 95%. Besides, the EC50 in data set [19] is 1.31 µM.
Consider `CCC(CC)COC(=O)[C@H](C)N[P@](=O)(OC[C@H]1O[C@@](C#N)(c2ccc3c(N)ncnn23)[C@H](O)[C@@H]1O)Oc1ccccc1`, for which the inhibition at 1 µM in data set [1] was under 10%. Also, the inhibition at 5 µM in [21] was found to be 99%.
In [2], `O=C(Nc1ccc(C(F)(F)F)cc1)c1cc(Cl)c(F)cc1O` came in with an MRT of 5.45 h. Also, in [1], the inhibition at 1 µM turned out to be 95%. In addition, the EC50 in data set [19] was found to be 1 µM. In addition, in data set [5], the CC50 came to 3.73 µM. This molecule showed a Cmax in data set [7] of 452 ng/mL. For the same molecule, the AUClast in data set [9] stood at 1563 ng·h/mL. This molecule registered a t1/2 in data set [10] of 3.1 h. Further, the selectivity ratio in data set [20] amounted to 3.73. Further, the AUC in [11] amounted to 1573 ng·h/mL.

Usually inhibition stands for the relative decrease from the control value, in per cent. As a reminder, the MRT is the average time that molecules of a dose stay in the body. In general, CC50 refers to the concentration giving 50% cytotoxicity. What is called Cmax is the maximum level reached in the sampled fluid or tissue. The AUC is the area under the concentration-time curve, a measure of exposure. A word on the solubility: it is the concentration that dissolves in the medium under given conditions. One may read the EC50 as the concentration needed to bring the measured effect to its halfway point.
